The list is not random: actives were taken first. Their share in the collection is about 2.9%.
Runt-SMMHC FRET: inhibitors of RUNX1 Runt–CBFb-SMMHC binding, primary screen, biochemical, FRET, Cerulean-Runt, Venus-CBFb-SMMHC, uHTS | Runt-related transcription factor 1 (Homo sapiens) + Core-binding factor subunit beta … | Cerulean-Runt/Venus-CBFb-SMMHC FRET ratio 530/480, 1 h | inhibition, % at 20 µM | actives 0.74% (n = 220,000) | AID 1434, 2008;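 active = mean inhibition across duplicate retests at 20 µM reaching about 50%, limit read from the data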;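 note: 0% = DMSO wells and 100% = wells with excess untagged CBFb-SMMHC; inhibitors lower the FRET ratio by blocking Runt binding to CBFb-SMMHC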
AI-2 QS mod: Vibrio harveyi AI-2 quorum sensing modulators, primary screen, JMH597 strain, luminescence/OD600 ratio | Vibrio harveyi JMH597 AI-2 luminescence/OD600 ratio, 9 h; stronger effect = lower value; strain lacks LuxN and CqsS sensors; 0 = neutral-control median | activity change, % at 7.5 µM | actives 0.4% (n = 300,000) | AID 2094, 2009; in the data active = activity change below about -75%, passing the limit was not always enough;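 note: luminescence divided by OD600 gain over 9 h not by final OD600 alone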
RanGTP-Imp inh: inhibitors of RanGTP-importin-beta interaction, primary screen, biochemical, FRET, CFP-Ran, YFP-importin-beta, homogeneous. Ran GTPase (GTP-bound) - importin-beta complex. cell-free CFP-Ran/YFP-importin-beta FRET ratio. inhibition, % (no concentration beside the values). actives 1.1% (n = 300,000);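 active = more than half of the replicate wells show a fall in the fluorescence ratio signal beyond about 16%, limit read from the data, passing the limit was not always enough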;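 note: 0% = DMSO wells and 100% = Ran loaded with GDP instead of GTP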
Runt-CBFb FRET: inhibitors of RUNX1 Runt–CBFb binding, primary screen, biochemical, FRET, Cerulean-Runt, Venus-CBFb, uHTS | Runt-related transcription factor 1 (Homo sapiens) + Core-binding factor subunit beta … | inhibition, % at 20 µM | Cerulean-Runt/Venus-CBFb FRET ratio 530/480, 1 h | actives 0.46% (n = 220,000) | AID 1496, 2009;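 active = inhibition over about 50% at 20 µM in the single-dose screen, limit read from the data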;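 note: 0% = DMSO wells and 100% = excess unlabeled CBFb competitor control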
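Schedule: protein complex preformed 1 h, compound exposure 1 h, room temperature, dark; test system: Cerulean-labeled Runt domain protein; amount: 100 nM per protein; buffer or medium: Tris 50 mM pH 7.5, KCl, K2SO4, 0.01% BSA; read-out: loss of energy transfer signal; detection: FRET fluorescence; controls: 5 µM unlabeled CBFb as full-inhibition high control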
proKLK7 act: proKLK7 zymogen activators, primary screen, biochemical, fluorescence intensity. AID 652039, 2013. purified proKLK7, EDANS-DABCYL substrate fluorescence; 100% is mature enzyme control, 0% vehicle. Kallikrein-7 (Homo sapiens), P49862. activation, % at 7 µM. actives 0.9% (n = 370,000);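 active = activation above the mean of all tested compounds plus 3 SD, computed per campaign excluding outliers beyond control limits, cut at about 13% in these data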
Target sequence (P49862 whole entry, looked up): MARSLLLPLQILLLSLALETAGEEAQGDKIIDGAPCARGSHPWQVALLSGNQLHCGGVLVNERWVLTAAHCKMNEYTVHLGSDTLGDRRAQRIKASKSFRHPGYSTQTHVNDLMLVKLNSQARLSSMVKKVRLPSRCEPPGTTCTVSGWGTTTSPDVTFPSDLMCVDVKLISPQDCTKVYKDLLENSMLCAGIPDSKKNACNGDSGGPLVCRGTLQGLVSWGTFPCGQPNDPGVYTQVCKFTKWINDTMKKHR
Wee1 degr inh: Wee1 degradation inhibitors, primary screen, cell-based, HeLa, Wee1K328M-luciferase, luminescence. Wee1-like protein kinase (Homo sapiens), P30291. HeLa Luc-Wee1K328M stability; 100% = proteasome inhibitor MG132 effect. reporter increase, % at 5 µM. actives 1.2% (n = 220,000);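 active = activation above the mean of all tested compounds plus 3 SD, set per screening run, cut at about 8.8% in these data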;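 note: cells exposed to compound for 20 h before luminescence read; 0% = DMSO alone and 100% = MG132 at 30 µM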
proKLK7 act conf: proKLK7 zymogen activators, confirmation, biochemical, fluorescence intensity, triplicate | AID 686949, 2013 | actives 68% (n = 3,200) | activation, % at 7 µM | shares compounds with proKLK7 act | purified proKLK7, EDANS-DABCYL substrate fluorescence; scaled: vehicle 0, mature enzyme 100;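 active = activation, as change over the incubation, above the mean of all tested compounds plus 3 SD, cut at about 13% in these data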
EDANS interfere: EDANS-DABCYL substrate optical interference, artefact control for kallikrein-7 zymogen activator project, biochemical, fluorescence intensity, high throughput | shares compounds with proKLK7 act | no enzyme, 4 h; solvent 0%, active enzyme control 100% | activation, % at 7 µM | actives 80% (n = 3,200) | AID 686952, 2013;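 active = activation above the all-compound mean plus 3 SD, ignoring values outside control-based bounds, cut at about 4.8% in these data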;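 note: value is the 4 h activation minus the activation read at time zero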
EDANS interf: optically interferes with EDANS-DABCYL fluorescence, kallikrein-7 activator counter-screen; shares compounds with proKLK7 act; EDANS-DABCYL peptide fluorescence interference, no enzyme; EC50, µM; actives 20% (n = 250);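 active = compounds that raise the fluorescence signal in this interference counterscreen, with EC50 at or below 10 µM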;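 note: intact quenched peptide substrate alone read at 355 nm excitation and 520 nm emission; signal is fluorescence gain from T0 to T4 after four hours at room temperature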
Active calls of the source: *; i = inactive; ? = inconclusive; . = no result given.

SMILES	Runt-SMMHC FRET	AI-2 QS mod	RanGTP-Imp inh	Runt-CBFb FRET	proKLK7 act	Wee1 degr inh	proKLK7 act conf	EDANS interfere	others
Clc1ccc2nc(COc3ccccc3)[nH]c2c1	.	-47	0	.	1	.	.	.
CCc1c(C)c2ccc(O)c(CN(C)C)c2oc1=O	131*	5	9	50	56*	0	65*	65*
CCS(=O)(=O)N1CCC(C(=O)NCc2ccco2)CC1	-5	7	3	0	0	-2	.	.
COc1cccc(C2C(C#N)=C(C)NC3=C2C(=O)CC(C)(C)C3)c1 (configuration not stated)	55*	28	2	17	25*	-4	18*	34*
CC1C2=C(CC(C)(C)CC2=O)NC2=C1C(=O)CC(C)(C)C2	86*	31	136*	21	19*	-3	74*	73*
CCOC(=O)C1=NN(C(=O)c2ccc(OC)cc2)C(O)(c2ccc(Cl)cc2)C1 (configuration not stated)	-8	45	?	-5	-1	-2	.	.
CC(C)CN(CC(C)C)S(=O)(=O)N1CCC(C(=O)NCc2ccco2)CC1	-1	-4	-2	-2	-1	1	.	.
CN1c2ccccc2Oc2nnc(Cl)cc21	8	18	11	3	13*	1	28*	34*
COc1ccc(C2Nc3ccccc3C(=O)N2Cc2ccco2)cc1COc1ccc(F)cc1 (configuration not stated)	-2	24	0	0	-15	-2	.	.
O=C(Oc1ccc2c3c(c(=O)oc2c1)CCC3)c1ccco1	21	35	-2	10	578*	-3	774*	820*
CC(C)(C)OC(=O)N1CCC(C(=O)N2CCCCCC2)CC1	-4	4	-2	0	0	2	.	.
COc1ccc(C(=O)Oc2ccc3ccc(=O)oc3c2)cc1	.	-1	0	.	19*	.	122*	128*
Fc1ccc(-c2cc(C(F)(F)F)n3ncnc3n2)cc1	1	25	3	2	2	0	.	.
COc1ccc2oc(=O)c(C(=O)N3CCN(C(=O)c4ccccc4)CC3)cc2c1	.	17	1	.	21*	.	25*	16*	EDANS interf=>70
O=C(CCNS(=O)(=O)c1c(Cl)cccc1Cl)OCC(=O)c1ccccc1	-3	15	3	-2	0	-2	.	.
COc1ccc(C2Nc3ccccc3C(=O)N2NS(=O)(=O)c2ccc(C)cc2)cc1 (configuration not stated)	3	81	0	1	16*	-1	4	5.6*
COc1cc(/C=C2/C(=N)N3N=C(CC(=O)N4CCOCC4)SC3=NC2=O)ccc1OCc1ccc(F)cc1	.	3	4	.	-1	.	.	.
N#CC1=C(SCC(=O)c2cc3ccccc3oc2=O)NC(=O)C(C#N)C12CCCC2 (configuration not stated)	1	26	-70	2	27*	-1	55*	54*
CCS(=O)(=O)N1CCC(N2CCC(C)CC2)CC1	3	-11	-5	3	1	-2	.	.
Cc1ccc2nc3c(cc(C(=O)NCCc4ccccc4)c(=N)n3CCCN3CCOCC3)c(=O)n2c1	.	-3	168*	.	17*	.	-2	-2
CCCCNc1nccnc1-c1cccc(C=O)c1	.	.	.	.	212*	.	299*	289*
Cc1ccc(C(=O)C2CC2)cc1C	.	.	.	.	0	.	.	.
COc1ccc2oc(=O)c(/C(N)=N/NC(=O)c3ccncc3)cc2c1	.	20	-6	.	15*	.	121*	135*
Cc1cccn2c(=O)c3cc(C(=O)NCCN4CCOCC4)c(=N)n(CCCN4CCOCC4)c3nc12	.	-4	131*	.	25*	.	4	8.1*
CC[C@@H](CCCc1ccc(OC)cc1)CCC(=O)N(c1ccccc1)c1ccccc1	.	.	.	.	1	.	.	.
SMILES	Runt-SMMHC FRET	AI-2 QS mod	RanGTP-Imp inh	Runt-CBFb FRET	proKLK7 act	Wee1 degr inh	proKLK7 act conf	EDANS interfere	others
O=C(NCC(=O)N1CCCCCCC1)c1ccc(Cl)c(Cl)c1	.	.	.	.	1	.	.	.
CC1(c2ccncc2)Nc2ccccc2-c2nc3ccccc3n21 (configuration not stated)	1	37	-1	0	57*	-2	-3	-2
CCNc1nc(C)c(CN(C(C)=O)c2ccccc2)nc1C#N	91*	13	4	32	33*	-1	28*	24*	EDANS interf=>69
COC(=O)[C@]12C[C@H](CC(=O)N3CCSCC3)C(=O)N(Cc3ccc4c(c3)OCO4)C1=C[C@H](COCc1ccccc1)O[C@@H]2C	.	.	.	.	0	.	.	.
CCN1CCN(Cc2c(O)ccc3c2O/C(=C\c2ccc(C)cc2)C3=O)CC1	92*	16	22*	20	44*	-3	18*	7.1*	EDANS interf=>70
Cc1nn2c3ccccc3n(CCN3CCCCC3)c2nc1=O	0	7	-5	-3	55*	0	8	12*
CC1(C)CC(=O)c2cc(OCC(=O)NCCN3CCOCC3)ccc2O1	2	0	5	3	16*	-1	25*	26*
COc1cc(NC(=O)COc2ccccc2Cl)ccc1NC(=O)c1cccs1	.	2	0	.	63*	.	15*	8.8*	EDANS interf=8.6*
O=C(OCc1cn(Cc2ccc(F)c(F)c2)nn1)N1CCCC1	.	.	.	.	0	.	.	.
CN(C)c1nc(Cl)nc2c1nc(Cl)n2C1CCCCO1 (configuration not stated)	.	.	.	.	0	.	.	.
COc1ccnc(N=CNOCc2ccc(C)cc2)c1C#N	-1	7	1	2	0	0	.	.
Cn1c(SCc2ccccc2F)nnc1-c1cnccn1	-2	15	-1	-1	0	8	.	.
Cn1c(CCCNC(=O)c2ccco2)nc2ccccc21	.	.	.	.	0	.	.	.
O=C(NCc1ccc(Cl)cc1Cl)C(=O)N1CCCCC1	-1	17	0	1	0	-2	.	.
COc1ccc2oc(=N)c(C(=O)Nc3ccc(C)cc3)cc2c1	.	9	-2	.	-2	.	.	.
COc1ccc2c(c1)CN1C(=O)N(C3CCCC3)S(=O)(=O)CC21 (configuration not stated)	.	.	.	.	0	.	.	.
N#CC1=C(N)Oc2cc(N)ccc2C1c1ccc(F)cc1F (configuration not stated)	.	.	125*	.	17*	.	13*	15*

Bioassay records from PubChem.
